Most compounds without a hit are left out; they make up all but 1.9% or so of the library.
Hck Nef HTS: inhibitors of human Hck kinase activated by Nef. Recombinant Hck-YEEI plus Nef, Z-Lyte FRET kinase assay. P08631. actives 0.68% (n = 220,000). inhibition, % at 20 µM. AID 463187;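 active = Hck-Nef kinase inhibition above about 50%, limit read from the data; inactive = inhibition below that limit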;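 also: 0% = DMSO with Hck plus Nef and 100% = Hck alone without Nef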
Target sequence (P08631 whole entry, looked up): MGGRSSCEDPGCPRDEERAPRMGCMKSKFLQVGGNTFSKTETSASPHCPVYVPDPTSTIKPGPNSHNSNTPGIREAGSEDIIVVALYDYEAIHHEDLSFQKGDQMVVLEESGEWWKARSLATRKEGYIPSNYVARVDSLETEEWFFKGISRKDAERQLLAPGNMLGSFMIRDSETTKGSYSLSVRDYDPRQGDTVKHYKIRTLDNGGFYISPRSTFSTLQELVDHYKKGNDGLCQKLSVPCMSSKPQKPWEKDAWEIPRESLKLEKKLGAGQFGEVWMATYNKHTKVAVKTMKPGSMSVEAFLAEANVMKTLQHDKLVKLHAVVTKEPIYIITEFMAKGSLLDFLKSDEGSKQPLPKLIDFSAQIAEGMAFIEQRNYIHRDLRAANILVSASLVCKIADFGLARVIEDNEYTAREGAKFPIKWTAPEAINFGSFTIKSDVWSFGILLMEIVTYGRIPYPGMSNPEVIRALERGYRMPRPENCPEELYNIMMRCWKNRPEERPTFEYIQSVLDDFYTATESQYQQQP
TbHK1 inh: blocks Trypanosoma brucei hexokinase 1 activity; AID 1430; actives 0.11% (n = 220,000); inhibition, % at 10 µM; recombinant TbHK1, G6PDH-coupled NADH A340;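 active = inhibition of 50% or more in the single-dose primary screen; inactive = inhibition below 50%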
RanGTP-Impb inh: inhibitors of RanGTP-importin-beta interaction, primary screen, biochemical, FRET, CFP-Ran, YFP-importin-beta, homogeneous; actives 1.1% (n = 300,000); cell-free CFP-Ran/YFP-importin-beta FRET ratio; inhibition, % (no concentration beside the values);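 active = more than half of the replicate wells show a fall in the fluorescence ratio signal beyond about 16%, limit read from the data, passing the limit was not always enough; inconclusive = exactly half of the replicate wells pass the set limit; inactive = fewer than half of replicates pass the limit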;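 also: 0% = DMSO wells and 100% = Ran loaded with GDP instead of GTP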
Runt-CBFb FRET: inhibitors of human RUNX1 Runt domain binding to CBFb | Q01196+Q13951 | Cerulean-Runt/Venus-CBFb FRET ratio 530/480, 1 h | inhibition, % at 20 µM | actives 0.46% (n = 220,000) | AID 1496;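 active = inhibition over about 50% at 20 µM in the single-dose screen, limit read from the data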;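 also: 0% = DMSO wells and 100% = excess unlabeled CBFb competitor control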
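Measured by: fluorescence energy transfer, 422 nm excitation, 530/480 nm emission; test system: Cerulean-tagged RUNX1 Runt domain (FRET donor) fusion protein; buffer or medium: Tris pH 7.5 buffer with BSA; compound: one dose, 20 µM compound, 1% DMSO; times: two 1 h room-temperature incubations shielded from light; benchmarks: unlabeled CBFb 5 µM, positive control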
Runt-SMMHC FRET: inhibitors of human RUNX1 Runt domain binding to CBFb-SMMHC; actives 0.74% (n = 220,000); inhibition, % at 20 µM; Cerulean-Runt/Venus-CBFb-SMMHC FRET ratio 530/480, 1 h; Q01196+Q13951;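 active = mean inhibition across duplicate retests at 20 µM reaching about 50%, limit read from the data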;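 also: 0% = DMSO wells and 100% = wells with excess untagged CBFb-SMMHC; inhibitors lower the FRET ratio by blocking Runt binding to CBFb-SMMHC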
* marks the source's active call; other numbers are inactive results; ? = inconclusive; nt = no result shown.

SMILES	Hck Nef HTS	TbHK1 inh	RanGTP-Impb inh	Runt-CBFb FRET	Runt-SMMHC FRET
COC(=O)CCC(=O)OC1(C)C(=O)C=C2C=C(c3ccsc3)OC=C2C1=O (centres undefined)	nt	nt	-8	nt	nt
Cc1coc2c(C)c3oc(=O)c4c(c3cc12)CCC4	17	-7	nt	nt	nt
COCCCNc1nc2nonc2nc1N1CCN(Cc2cccc(C)c2)CC1	3	-23	0	24	82*
COC(=O)C1=C(NC(=O)c2ccccc2C)CCS1	18	-13	10	0	-3
Cc1c(C#N)c(=O)oc2ccc3ccccc3c12	8	-9	1	71*	97*
CCOc1ccc(C2CC(c3cccc(Cl)c3)n3nc(N)nc3N2)cc1 (centres undefined)	0	-1	26*	-2	4
O=Cc1ccc(OCC(=O)Nc2ccccc2C(F)(F)F)cc1	-24	7	-4	1	-3
N=c1oc2ccc3ccccc3c2cc1C(N)=S	23	-11	76*	118*	92*
CCOC(=O)c1sc(-c2ccc(Cl)cc2Cl)nc1O	-135	-13	-37	-61	84*
COc1ccc(C(=O)Nc2sc(C)c(-c3ccccc3)c2C#N)cc1OC	-11	-22	79*	2	6
CCOc1cc(/C=C2\N=C(SC)SC2=O)cc([N+](=O)[O-])c1OC(C)=O	13	-8	4	3	0
CC(=O)c1sc2nc(-c3cccs3)ccc2c1N	1	-34	-38	28	83*
CC1Cc2cc(/C(O)=C3/C(=O)C(=O)N(CCN4CCOCC4)C3c3ccc(N(C)C)cc3)ccc2O1 (centres undefined)	nt	nt	30*	nt	nt
Cc1ccn(CCC(=O)O)n1	-2	-4	-1	2	-2
COc1ccccc1C(=O)Nc1nc2ccccc2s1	nt	nt	3	nt	nt
COc1cccc(C(=O)Nc2nc3c(s2)CN(C)CC3)c1	3	-5	9	nt	87*
O=c1c(Oc2ccccc2Br)c(C(F)(F)F)oc2c(CN3CCCC3)c(O)ccc12	0	-15	51*	-8	-23
O=c1c(O)c(-c2cccs2)oc2ccc(Cl)cc12	1	-4	18*	7	58*
Cc1cccc(/N=C/c2sc3ccccc3c2O)n1	5	-9	33*	-1	-1
N#Cc1c(N)sc2c1CCN(CCc1ccccc1)C2	-3	-19	46*	105*	88*
Cc1cccn2c(=O)c3cc(C(=O)NCC4CCCO4)c(=N)n(C4CCCC4)c3nc12 (centres undefined)	nt	nt	187*	nt	nt
OC1CCN(c2cc(-c3ccccc3)nc3cc(-c4ccc(F)cc4)nn23)CC1	21	0	3	2	8
CNC(=S)NNC(=O)c1c(C)nc2cc(C)ccn12	17	-22	-3	4	-2
CCCCN(C)C(=O)c1cc2c(s1)-c1ccccc1S(=O)(=O)C2	16	-33	1	1	-4
Cn1nc(C(F)(F)F)c(CO)c1Sc1ccc(F)cc1	-16	4	3	2	2
SMILES	Hck Nef HTS	TbHK1 inh	RanGTP-Impb inh	Runt-CBFb FRET	Runt-SMMHC FRET
O=C(NC(Cc1ccccc1)C(=O)O)/C(=C/c1ccc(Br)cc1)NC(=O)c1ccc(Br)o1 (centres undefined)	nt	nt	24*	nt	nt
CCOC(=O)C1=C(C)N=C2SC=C(C)N2C1c1ccc(OC)cc1 (centres undefined)	17	-8	10	23	60*
Cc1ccc(NCc2cccnc2)cc1	-2	-8	-7	1	-3
Cc1ccc(N=Cc2nc(-c3ccc(C)cc3)oc2O)cc1	6	-14	8	-14	-16
N=c1c(C(=O)NCCc2ccccc2)cc2c(=O)n3ccccc3nc2n1CC1CCCO1 (centres undefined)	nt	nt	179*	nt	nt
CSc1cccc(NC(=O)c2nnn(CC(=O)Nc3cc(C)cc(C)c3)c2N)c1	nt	nt	0	nt	nt
COc1ccc(Cl)cc1NC(=O)CN1CCC(n2nnc3cc(C)ccc32)CC1	-1	-8	-3	-2	2
Cn1c(=N)c(S(=O)(=O)c2ccc(Cl)cc2)cc2c(=O)n3ccccc3nc21	2	-3	nt	nt	nt
COC(=O)c1c(N2C(=O)Nc3ccccc3N2O)sc(C)c1C	18	-8	-2	1	-2
O=C(Nc1ccccc1)c1ccc2nc(-c3ccco3)c(-c3ccco3)nc2c1	10	0	36*	1	-31
CC(=O)c1ccc(NC(=O)c2ccc3nc(-c4ccco4)c(-c4ccco4)nc3c2)cc1	0	-14	35*	-4	-69
O=c1[nH]c2ccccc2nc1-c1c[nH]c2ccccc12	nt	nt	48*	nt	nt
CCOC(=O)c1sc2nc3c(SCCC#N)cc(C(=O)c4cc(F)ccc4O)cn3c(=O)c2c1C	4	-1	0	-23	-69
O=C(CN1CCN(c2ccc(O)cc2)CC1)Nc1cc(S(=O)(=O)N2CCCCC2)ccc1Cl	61*	-6	2	10	8
Cc1noc(C(=O)NCC2CCCO2)c1Cl (centres undefined)	nt	nt	23*	nt	nt
CS(=O)(=O)c1ccc(Cl)c(NC(=O)COC(=O)CCCN2C(=O)c3cccc4cccc(c34)C2=O)c1	nt	nt	25*	nt	nt
c1ccc(COCCC2CO2)cc1 (centres undefined)	nt	nt	8	nt	nt
COCc1cc(CN2CCCC2)c(O)c2ncccc12	8	-1	14	2	6
CC(C)n1nc(C(=O)Nc2nc3ccccc3[nH]2)c2ccccc2c1=O	19	-8	-1	103*	2
CCOC(=O)/C=C(\C)Sc1cc(O)c2ccccc2c1O	-167	-6	nt	27	61*
Cn1nnnc1SCC(=O)Nc1ccc(Oc2ccccc2)cc1	11	2	0	0	-1
Cc1cc(NC(=O)CN2C(=O)c3ccccc3C2=O)no1	11	-4	1	0	-5
Oc1c(C=Nc2cccc3cccnc23)sc2ccccc12	1	33	39*	35	18
CCc1cccc(C)c1NC(=O)COC(=O)c1c2c(nc3ccccc13)/C(=C\c1cccs1)CCC2	5	-14	4	-11	-24
c1ccc(-c2nnc(SCC3CCCCO3)nc2-c2ccccc2)cc1 (centres undefined)	13	1	-5	10	3
SMILES	Hck Nef HTS	TbHK1 inh	RanGTP-Impb inh	Runt-CBFb FRET	Runt-SMMHC FRET
O=C(O)C1CCCCC1C(=O)Nc1nc(-c2ccc(Cl)s2)cs1 (centres undefined)	70*	10	-4	17	8
COc1cc(/C=C(\C#N)C(=O)NCc2cccs2)ccc1O	-2	-5	4	23	58*
CC(=O)Nc1sc(N/N=C/c2ccc(N(C)C)cc2)nc1-c1ccc(C)cc1	41	-49	?	4	0
CCn1cc(S(=O)(=O)N2CCN(c3ccc(Cl)cc3)CC2)cn1	nt	nt	1	nt	nt
COc1ccc(NC(=O)c2cccnc2Sc2ccccc2)c(OC)c1	6	7	-1	1	1
Nc1c2c(nc3ccccc13)CCCC2	-5	-58	4	0	1
O=C(CN1C(=O)CSc2ccc(S(=O)(=O)N3CCOCC3)cc21)NCCCN1CCOCC1	17	-3	151*	-1	-2
CCc1ccc(CNC(=O)c2ccc(OC3CCN(C(=O)COC)CC3)cc2)nc1	nt	nt	1	nt	nt
